{"source": "ChEMBL document CHEMBL1151715", "about": "“Novel D-xylose derivatives stimulate muscle glucose uptake by activating AMP-activated protein kinase alpha” (J Med Chem, 2008)", "key": {"L6 [1]": {"test_system": "L6", "assay": "Effect on [3H]2-deoxy-D-glucose uptake in rat L6 cells at 20 mM upto 48 hrs relative to control", "type": "functional"}, "[2]": {"assay": "Cytotoxicity against rat L6 cells by MTT assay", "type": "cell-based", "in_short": "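MTT assay on L6 myotubes after the treatment incubations: MTT at 2 mg/mL in αMEM for 30 min at 37 °C, formazan dissolved in DMSO, absorbance read at 570 nm.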"}, "L6 [3]": {"test_system": "L6", "assay": "Effect on [3H]2-deoxy-D-glucose uptake in rat L6 cells at 100 uM relative to control", "type": "functional", "in_short": "(§1)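 L6 myotubes were held in αMEM with 2% FCS and 23.0 mM D-glucose for 24 h. They were then treated with increasing concentrations in medium with 10% FCS and 23.0 mM D-glucose for 7 or 18 h; vehicle controls ran 18 h. After washing, uptake was measured with 0.1 mM dGlc plus 1.3 µCi/mL [3H]dGlc in PBS pH 7.4 for 5 min at room temperature. Ice-cold PBS stop, SDS lysis, scintillation counting; basal rate set to 100%.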"}, "L6 [4]": {"test_system": "L6", "assay": "Effect on [3H]2-deoxy-D-glucose uptake in rat L6 cells at 5 mM after 7 hrs relative to control in presence of insulin", "type": "functional, cell-based", "in_short": "(§2)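 L6 myotubes were preconditioned 24 h at 23.0 mM D-glucose, then given fresh αMEM with 23.0 mM D-glucose plus agent for 7 h. Insulin (200 nM) was added for the last 30 min. A 5-min [3H]dGlc uptake (0.1 mM dGlc, 1.3 µCi/mL) was run in PBS at room temperature, with the 23.0 mM glucose basal rate set to 100%.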"}, "L6 [5]": {"test_system": "L6", "assay": "Increase in [3H]2-deoxy-D-glucose uptake in rat L6 cells preincubated with 23 mM D-glucose for 24 hrs at 5 mM after 7 hrs relative to control", "type": "functional", "in_short": "as §2"}, "L6 [6]": {"test_system": "L6", "assay": "Activation of 5-AMP-induced AMPKalpha in rat L6 cells assessed as […] phosphorylation at 0.25 M relative to control", "type": "cell-based", "in_short": "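AICAR-type positive control on L6 myotubes: 0.25 M D-sorbitol for 30 min. Whole-cell lysates were blotted for total AMPKα and phospho-Thr172 AMPKα, detected by ECL, with bands quantified by densitometry.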"}, "L6 [7]": {"test_system": "L6", "assay": "Effect on [3H]2-deoxy-D-glucose uptake in rat L6 cells at 50 uM relative to control", "type": "functional", "in_short": "as §1"}, "L6 [8]": {"test_system": "L6", "assay": "Effect on [3H]2-deoxy-D-glucose uptake in rat L6 cells at 200 uM relative to control", "type": "functional", "in_short": "as §1"}, "L6 [9]": {"test_system": "L6", "assay": "Effect on [3H]2-deoxy-D-glucose uptake in rat L6 cells at 150 uM relative to control", "type": "functional", "in_short": "as §1"}}, "note": "Calls of active or inactive are those of the source. The calls are words filed in the database; no cut-off is given here.", "data": [{"compound": "COC[C@H]1OC(O)[C@H](O)[C@H]1O", "note": "(some centres not stated)", "values": [{"measurement": "fold change (FC)", "setting": "L6 [1]", "value": 1.03}, {"measurement": "MCC", "setting": "[2]", "value": 50000, "unit": "µM"}]}, {"compound": "COC(OC)[C@@H]1OC(c2ccc(F)cc2)O[C@@H]2COC(c3ccc(F)cc3)O[C@@H]21", "note": "(some centres not stated)", "values": [{"measurement": "MCC", "setting": "[2]", "value": 250, "unit": "µM"}]}, {"compound": "CCOC1OC[C@@H](O)[C@H](O)[C@H]1O", "note": "(some centres not stated)", "values": [{"measurement": "fold change (FC)", "setting": "L6 [1]", "value": 1.01}, {"measurement": "MCC", "setting": "[2]", "value": 50000, "unit": "µM"}]}, {"compound": "O[C@@H]1[C@@H](O)[C@@H](OCc2ccccc2)OC[C@H]1O", "values": [{"measurement": "MCC", "setting": "[2]", "value": 500, "unit": "µM"}, {"measurement": "fold change (FC)", "setting": "L6 [3]", "value": 0.9}]}, {"compound": "CO[C@H]1OC[C@@H](O)[C@H](O)[C@H]1O", "values": [{"measurement": "Activity", "setting": "L6 [4]", "value": "Active"}, {"measurement": "fold change (FC)", "setting": "L6 [5]", "value": 1.98}]}, {"compound": "OC[C@@H](O)[C@@H](O)[C@H](O)[C@@H](O)CO", "values": [{"measurement": "Activity", "setting": "L6 [6]", "value": "Active"}]}, {"compound": "CC1(C)OC[C@H]2O[C@@H]3OC(C)(C)O[C@@H]3[C@H]2O1", "values": [{"measurement": "MCC", "setting": "[2]", "value": 100, "unit": "µM"}, {"measurement": "fold change (FC)", "setting": "L6 [7]", "value": 1.08}]}, {"compound": "CC(=O)O[C@@H]1OC[C@@H](OC(C)=O)[C@H](OC(C)=O)[C@H]1OC(C)=O", "values": [{"measurement": "fold change (FC)", "setting": "L6 [8]", "value": 0.99}, {"measurement": "fold change (FC)", "setting": "L6 [1]", "value": 1.05}, {"measurement": "MCC", "setting": "[2]", "value": 500, "unit": "µM"}]}, {"compound": "CO[C@@H]1OC[C@@H](OC(=O)c2ccccc2)[C@H](OC(=O)c2ccccc2)[C@H]1OC(=O)c1ccccc1", "values": [{"measurement": "fold change (FC)", "setting": "L6 [9]", "value": 1.01}, {"measurement": "MCC", "setting": "[2]", "value": 250, "unit": "µM"}]}, {"compound": "CO[C@@H]1OC[C@@H](OC(=O)C(C)(C)C)[C@H](OC(=O)C(C)(C)C)[C@H]1OC(=O)C(C)(C)C", "values": [{"measurement": "MCC", "setting": "[2]", "value": 150, "unit": "µM"}, {"measurement": "fold change (FC)", "setting": "L6 [3]", "value": 1.03}]}, {"compound": "CO[C@H]1[C@H](O)COC(O)[C@@H]1O", "note": "(some centres not stated)", "values": [{"measurement": "fold change (FC)", "setting": "L6 [5]", "value": 2.1}]}, {"compound": "COC(OC)[C@@H]1OC(c2ccccc2)O[C@@H]2COC(c3ccccc3)O[C@@H]21", "note": "(some centres not stated)", "values": [{"measurement": "fold change (FC)", "setting": "L6 [9]", "value": 1.06}, {"measurement": "MCC", "setting": "[2]", "value": 300, "unit": "µM"}]}]}
